MrgX1 antag: antagonists of human MrgX1 receptor; 1.3% of 310,000 active; MRGX1-HEK293 calcium flux, Fluo-4, BAM8-22 antagonism; stronger effect = lower value; B-score at 10 µM;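 active means calcium-response B-score plate-corrected more than 3 library SD below zero, starting fluorescence within 5 deviations, no agonist response on first addition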;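 further: peak minus trough fluorescence over baseline after final BAM8-22 challenge near maximal dose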
Target sequence (Q96LB2 whole entry, looked up): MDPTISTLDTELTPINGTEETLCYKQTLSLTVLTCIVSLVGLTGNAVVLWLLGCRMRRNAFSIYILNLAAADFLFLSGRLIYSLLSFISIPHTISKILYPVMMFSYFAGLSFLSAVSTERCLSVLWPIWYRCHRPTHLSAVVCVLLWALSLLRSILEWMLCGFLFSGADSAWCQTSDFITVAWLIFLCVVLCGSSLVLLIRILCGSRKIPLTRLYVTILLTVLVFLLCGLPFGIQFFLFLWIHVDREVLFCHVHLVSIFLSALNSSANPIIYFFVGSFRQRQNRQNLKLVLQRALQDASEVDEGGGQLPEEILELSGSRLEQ
RGS4 inh: inhibitors of human RGS4. P49798. HEK293 M3R/RGS4 inducible, Fluo-4 calcium flux; stronger effect = higher value; triggered by carbachol at its EC20. B-score at 10 µM. 0.45% of 310,000 active;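 active means B-score, a plate-corrected calcium signal, over three deviations above library mean, with baseline fluorescence within five deviations of library mean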;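 further: RGS4 expression induced by doxycycline in cells with stable M3 receptor; B-score is computed from the integrated fluorescence ratio over baseline after carbachol; higher B-score means a larger calcium signal and so more RGS4 inhibition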
Target sequence (P49798 whole entry, looked up): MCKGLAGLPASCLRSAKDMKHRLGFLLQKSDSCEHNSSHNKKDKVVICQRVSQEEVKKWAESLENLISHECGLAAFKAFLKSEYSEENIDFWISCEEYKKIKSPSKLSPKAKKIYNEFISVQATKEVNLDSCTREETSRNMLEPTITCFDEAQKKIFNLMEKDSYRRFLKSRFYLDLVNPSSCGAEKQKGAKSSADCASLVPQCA
MrgX1 allo act: allosterically activates human MrgX1 receptor signaling; Q96LB2; MrgX1-HEK293, Fluo-4 calcium flux, FDSS; stronger effect = higher value; B-score at 10 µM; 0.63% of 310,000 active; AID 588675;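 active means plate-corrected calcium response at least 3 library SD above typical, normal starting fluorescence, not activating the receptor alone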;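 further: compound read alongside a low EC10 to EC30 dose of BAM8-22 agonist; peak minus trough fluorescence over baseline measured at the second addition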
RGS4 act: RGS4 potentiation or activation; 0.92% of 310,000 active; AID 463111; B-score at 10 µM; HEK293 M3R/inducible RGS4, carbachol calcium flux Fluo4; stronger effect = lower value;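 active means B-score of the integrated calcium signal more than 4 SD below the library mean, with starting fluorescence not abnormally high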;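 further: negative B-score means reduced calcium response which marks RGS4 activation or potentiation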
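Also added: carbachol at ECmax as muscarinic agonist stimulus; Assay system: HEK293 cells with stable M3R and inducible RGS4; Timing: overnight RGS4 induction, 30 min dye load 37 °C, 20 min compound RT; Measured by: Fluo4-AM (2 µM) calcium-flux fluorescence, kinetic read.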
MrgX1 agonist: agonists of human MrgX1 receptor; B-score at 10 µM; MrgX1-HEK293 cells, Fluo-4 calcium fluorescence, agonist mode; stronger effect = higher value; 0.44% of 310,000 active;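 active means calcium response B-score plate-corrected fluorescence ratio at least 3 library SD, with starting fluorescence B-score inside 5 SD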
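System: HEK293 cells stably expressing human MrgX1 receptor; Dosing: test compound in the initial addition of three; Schedule: overnight plating, then 30 min 37 °C plus 30 min room-temperature dye loading; Detection: kinetic calcium dye fluorescence, Fluo-4 NW; Controls: per-plate positive and negative controls for Z′ factor.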
RGS4 activ val: RGS4 activation, validation assay. shares compounds with RGS4 act. HEK293 M3R/RGS4 inducible, carbachol calcium flux Fluo4. inhibition, % at 10 µM. 89% of 1,100 active. AID 602282;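 active means inhibition above 3 SD of the buffer control wells, cut at about 41% in these data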;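 further: signal is the integrated peak-minus-minimum Fluo4 fluorescence over baseline ratio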
RGS4 act ctr: counter-screen for RGS4 activators: effect in non-induced cells | inhibition, % at 10 µM | 82% of 1,100 active | HEK293 M3R non-induced RGS4, Fluo4 calcium flux; after carbachol challenge at its EC90 | shares compounds with RGS4 act;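 active means inhibition exceeding 3 SD of buffer-only control wells, cut at about 26% in these data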;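 further: percent drop in integrated peak-minus-baseline over baseline Fluo4 ratio after carbachol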
An asterisk follows results filed as active; i = inactive; nt = no result given. Shown are actives, neighbours in structure and some others; about 3.5% of the full set was active somewhere.

SMILES	MrgX1 antag	RGS4 inh	MrgX1 allo act	RGS4 act	MrgX1 agonist	RGS4 activ val	RGS4 act ctr
C=CCn1c(C)cc(-c2csc(NC(=O)CCc3nc4ccccc4c(=O)[nH]3)n2)c1C	i	i	i	-8.4*	i	68*	0
c1ccc(-c2nc(N3CCCCCC3)nc(-n3ccnc3)n2)cc1	i	i	i	-8.7*	i	92*	61*
CCOC(=O)C(=CNc1cc(Cl)c(-c2ccco2)c(Cl)c1)C(=O)OCC	i	i	i	-7.8*	i	82*	84*
CC(C)(C#CCN1CCCCC1)OCCOC(c1ccccc1)c1ccccc1	i	i	i	-12*	i	93*	92*
COc1ccccc1C(CNc1ncnc2sc(C)c(C)c12)N(C)C (stereo not given)	i	i	i	-11*	i	80*	42*
CCCc1nc2ccccc2c(C(=O)OCC(=O)N2CCc3ccccc32)c1CC	i	i	i	-8.6*	i	84*	84*
CN1C(=S)SC2CS(=O)(=O)CC21 (stereo not given)	i	i	i	i	i	nt	nt
CCOC(=O)C1=C(C)N2C(=C(C#N)[C@@H]1c1ccc(C(=O)OC)cc1)SC[C@@]2(O)C(C)(C)C	i	i	i	-9.1*	i	59*	0
O=C(COc1ccccc1Br)N1CCN(C(=O)c2ccco2)CC1	i	i	i	i	i	nt	nt
Cc1ccc(C)c(NC(=O)C(NCC(C)(C)N2CCOCC2)c2ccccc2)c1 (stereo not given)	i	i	i	-10*	i	92*	95*
CCNCc1ccc(OCc2cccs2)c(OCC)c1	i	i	i	-8.9*	i	62*	0
Nn1cnc2c(c1=O)C1(CCCCC1)Cc1ccccc1-2	i	i	i	i	i	nt	nt
O=C(CCC1CCCN(C2C3CC4CC(C3)CC2C4)C1)NCc1ccc(F)c(F)c1 (stereo not given)	i	i	i	-7.7*	i	81*	45*
CC(C)c1nc(N2CCN(C(=O)c3ccco3)CC2)c(C#N)c2c1COC(C)(C)C2	i	i	i	-11*	i	82*	42*
Cc1cc(NC(=O)c2cnn3c(C(F)(F)F)cc(-c4ccccc4)nc23)no1	i	i	i	-10*	i	94*	74*
CCOc1ccc2c(c1)sc(N)[n+]2Cc1cc(C)cc2cccnc12	i	i	i	-11*	i	90*	46*
Cc1cc(C2CCCCC2)n(O)c(=O)c1	i	nt	i	nt	i	nt	nt
COc1ccc(S(=O)(=O)N(C)C)cc1NC(=O)[C@H](Cc1ccccc1)N1C(=O)c2ccccc2C1=O	i	i	i	-9.4*	i	93*	58*
CCN(Cc1ccccc1)C(=O)Cn1cnc2c1c(=O)n(C)c(=O)n2C	i	i	i	i	i	nt	nt
CC1=C(C(=O)OCC2CCCO2)C(c2ccccc2)C2=C(CC(C)(C)CC2=O)N1 (stereo not given)	i	i	i	-8.2*	i	0	0
Cc1cccc(N2CCN(C(=O)c3cccc(N4C(=O)C5C6C=CC(C6)C5C4=O)c3)CC2C)c1 (stereo not given)	i	i	i	i	i	nt	nt
Cc1ccc(NC(=O)CSCC(=O)Nc2ccccc2N2CCCCC2)cc1	i	i	i	i	i	nt	nt
COc1ccc(N(C)S(=O)(=O)c2c(C)[nH]c(=O)[nH]c2=O)cc1	i	i	i	-8.1*	i	0	0
Cc1ccc(NC(=O)COC(=O)CNC(=O)c2ccc(Br)cc2)c(C)c1	i	i	i	i	i	nt	nt
Cc1nc2ccccc2c2oc(C(=O)NCC3COc4ccccc4O3)cc12 (stereo not given)	i	i	i	-11*	i	82*	42*
SMILES	MrgX1 antag	RGS4 inh	MrgX1 allo act	RGS4 act	MrgX1 agonist	RGS4 activ val	RGS4 act ctr
COc1ccc(C(=O)Nc2nncs2)cc1S(=O)(=O)N1CCOCC1	i	i	i	i	i	nt	nt
Cc1ccc(C(=O)COC(=O)CCC(=O)Nc2ccccc2Cl)cc1[N+](=O)[O-]	i	i	i	i	i	nt	nt
O=C(CN(Cc1ccc(F)cc1)C(=O)c1csnn1)NC1CCCC1	i	i	i	i	i	nt	nt
CN(C(=O)C1CCCO1)C1CCS(=O)(=O)C1 (stereo not given)	i	i	i	i	i	nt	nt
CS/C(=N\S(=O)(=O)c1ccccc1)c1ccccc1	i	i	i	i	i	nt	nt
CN(C)CCNCCCOc1ccccc1-c1ccccc1	i	i	i	i	i	nt	nt
Cc1nn(-c2ccccc2)c2c1C(c1ccc([N+](=O)[O-])cc1)C(C#N)=C(N)O2 (stereo not given)	i	i	i	i	i	nt	nt
COc1ccc(-n2c(SCC(=O)Nc3ccccc3C)nc(O)c(Cc3ccccc3)c2=O)cc1	i	i	i	i	i	nt	nt
CCCCn1c2ccccc2c2nnc(SCCN3CCCCC3)nc21	nt	i	nt	-8.5*	nt	92*	78*
Cc1ccccc1Cn1c(C(=O)OC(C)C)cc2c1ccn2C	i	i	i	-8*	i	90*	50*
C=CCNC(=O)c1cc(-c2ccncc2)nc2c(C)cc(C)cc12	i	i	i	i	i	nt	nt
CN1C2CCC1CC(NC(=O)CSc1ccc(Cl)cc1)C2 (stereo not given)	i	i	i	-9*	i	59*	0
O=C(CC1S/C(=N/N=C2CCCCCC2)NC1=O)Nc1ccccc1C(F)(F)F (stereo not given)	i	i	i	i	i	nt	nt
Cc1c(NC(=S)NC(=O)c2sc3ccccc3c2Cl)cccc1C(=O)O	i	i	i	i	i	nt	nt
CCCc1ncc(C(O)(c2ccccc2)c2ccccc2)n1C	i	i	i	-12*	i	93*	81*
CC(=O)Nc1ccc(NC(=O)c2c(-c3ccccc3)noc2C)cn1	i	i	i	i	i	nt	nt
CCOc1cccc(CNc2ccc(O)cc2)c1OCc1ccc(Cl)cc1Cl	i	i	i	i	i	nt	nt
CC1(C)Cc2c(c(-c3ccco3)nc3sc4c(NCCCO)ncnc4c23)CO1	i	i	i	i	i	nt	nt
COc1ccc(S(=O)(=O)N2CCCCCC2)cc1C(=O)OCc1cccc(OC)c1OC	i	i	i	i	i	nt	nt

Screening results from PubChem.
